Assay [1] concerns Acinetobacter baumannii. The assay can be described thus: Antibacterial activity against Acinetobacter baumannii AB92247 assessed as reduction in bacterial growth after 18 hrs by microbroth dilution method. It is filed as functional. The essentials:
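CLSI microbroth dilution in MHB. Overnight cultures were adjusted to 0.5 McFarland in saline, diluted 1:50, and inoculated at about 5 × 10^5 CFU/mL. Agents were 2-fold serially diluted and incubated 18 h at 37 °C. MIC is the lowest concentration without visible turbidity, confirmed by absorbance at 590 nm. Medium with and without cells served as controls.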
On the technique in general: Broth dilution looks for growth in wells or tubes with falling amounts of substance.

Assay [2] relates to Acinetobacter baumannii. The assay can be described thus: Potentiation of minocycline-induced antibiotic activity against Acinetobacter baumannii ATCC 17978 assessed as MIC fold reduction at 8 ug/ml after 18 hrs by microbroth dilution method. It is filed as functional. The settings on record: dose 8 µg/ml. The method in brief: (§1)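 Adjuvant held at a fixed 8 μg/mL while the antibiotic was 2-fold serially diluted in Mueller-Hinton broth (MHB), per CLSI microbroth dilution. Overnight cultures were adjusted in saline to 0.5 McFarland, then diluted 1:50 in MHB to about 5 × 10^5 CFU/mL final, and incubated 18 h at 37 °C. MIC was the lowest concentration with no visible turbidity, confirmed at 590 nm. Fold potentiation = MIC alone / MIC with adjuvant.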

Assay [3] has as its system Escherichia coli. Kind of assay: Antibacterial activity against Escherichia coli 94474 assessed as reduction in bacterial growth after 18 hrs in presence of cefiderocol by microbroth dilution method. It is filed as functional. The method in brief:
(§2)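 Checkerboard in Mueller-Hinton broth: cefiderocol 2-fold diluted on one axis, adjuvant 2-fold on the other. Overnight cultures were adjusted to 0.5 McFarland in saline, diluted 1:50 in MHB, and inoculated at about 5 × 10^5 CFU/mL. Incubation was 18 h at 37 °C. Turbidity was read visually and confirmed at 590 nm. FIC index = FIC of antibiotic + FIC of adjuvant; ≤0.5 synergy, >4 antagonism.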

A further assay concerns Staphylococcus aureus. Kind of assay: Antibacterial activity against Staphylococcus aureus ATCC 29213 assessed as reduction in bacterial growth after 18 hrs by microbroth dilution method. It is filed as functional. The method in brief:
(§3)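 CLSI broth microdilution. Overnight cultures were adjusted in saline to 0.5 McFarland, diluted 1:50 in Mueller-Hinton broth (MHB), and inoculated at about 5 × 10^5 CFU/mL. Agents were 2-fold serially diluted in MHB, mixed 1:1 with inoculum, and held at 37 °C for 18 h. MIC was the lowest concentration with no visible turbidity, confirmed at 590 nm.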

Assay [4] concerns Pseudomonas aeruginosa. Kind of assay: Antibacterial activity against MDR clinical isolate Pseudomonas aeruginosa PA264 assessed as potentiation of cefiderocol antibacterial activity by measuring FIC index after 18 hrs by microbroth dilution method. Format: functional. The essentials: (§4)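 Checkerboard in MHB (iron-replete, not iron-depleted CAMHB). Cefiderocol was 2-fold serially diluted along one axis and the adjuvant along the other. Inoculum was 0.5 McFarland diluted 1:50, about 5 × 10^5 CFU/mL final. Incubation was 18 h at 37 °C, with turbidity read visually and confirmed at 590 nm. FIC was the MIC in combination over the MIC alone for each agent, and the FIC index was their sum. Cut-offs were ≤0.5 synergy, >0.5–4 additive, >4 antagonism.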

In assay [5] the test system is Pseudomonas aeruginosa. The assay can be described thus: Potentiation of sulfamethoxazole-induced antibiotic activity against Pseudomonas aeruginosa PAO1 assessed as MIC fold reduction at 8 ug/ml after 18 hrs by microbroth dilution method. It is filed as functional. The settings on record: dose 8 µg/ml.
The test system of assay [6] is Pseudomonas aeruginosa. Kind of assay: Antibacterial activity against colistin-resistant clinical isolate Pseudomonas aeruginosa PA101243 assessed as reduction in bacterial growth after 18 hrs in presence of cefiderocol by microbroth dilution method. Format: functional. The method in brief:
as §4

For assay [7], the system named is Pseudomonas aeruginosa. The assay can be described thus: Antibacterial activity against MDR clinical isolate Pseudomonas aeruginosa PA109084 assessed as reduction in bacterial growth after 18 hrs by microbroth dilution method. Format: functional. The method in brief:
as §3

Assay [8] deals with Escherichia coli. The assay can be described thus: Potentiation of cotrimoxazole-induced antibiotic activity against Escherichia coli ATCC 25922 assessed as MIC fold reduction at 8 ug/ml after 18 hrs by microbroth dilution method. It is filed as functional. Conditions: dose 8 µg/ml. The essentials: as §1
For assay [9], the system named is Escherichia coli. Kind of assay: Potentiation of moxifloxacin-induced antibiotic activity against Escherichia coli ATCC 25922 assessed as MIC fold reduction at 8 ug/ml after 18 hrs by microbroth dilution method. Format: functional. The settings on record: dose 8 µg/ml. The essentials: as §1
The subject of assay [10] is Acinetobacter baumannii. The assay can be described thus: Antibacterial activity against Acinetobacter baumannii AB031 assessed as reduction in bacterial growth after 18 hrs in presence of cefiderocol by microbroth dilution method. It is filed as functional. The essentials: as §2
The next assay relates to Klebsiella pneumoniae. The assay can be described thus: Antibacterial activity against Klebsiella pneumoniae KP113254 assessed as reduction in bacterial growth after 18 hrs in presence of cefiderocol by microbroth dilution method. Format: functional. The essentials:
(§5)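 Checkerboard in MHB. Cefiderocol was 2-fold serially diluted along one axis and the adjuvant along the other. Inoculum was prepared from 0.5 McFarland saline suspensions diluted 1:50 in MHB, giving about 5 × 10^5 CFU/mL final. Plates ran 18 h at 37 °C, with turbidity confirmed at 590 nm. FIC = combination MIC ÷ MIC alone for each agent, and FIC index = sum of both. Interpretation: ≤0.5 synergy, >0.5–4 additive, >4 antagonism.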

The subject of assay [11] is Pseudomonas aeruginosa. The assay can be described thus: Antibacterial activity against colistin-resistant clinical isolate Pseudomonas aeruginosa PA114228 assessed as reduction in bacterial growth after 18 hrs by microbroth dilution method. It is filed as functional. The essentials:
(§6)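 Broth microdilution per CLSI in Mueller-Hinton broth (MHB). Overnight cultures were adjusted to 0.5 McFarland in saline, diluted 1:50 in MHB, and added at about 5 × 10^5 CFU/mL final to equal volumes of 2-fold serial dilutions of agent. Incubation was 18 h at 37 °C. MIC was the lowest concentration with no visible turbidity, confirmed by absorbance at 590 nm.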

The subject of assay [12] is Pseudomonas aeruginosa. Kind of assay: Potentiation of ceftolozane-induced antibiotic activity against MDR clinical isolate Pseudomonas aeruginosa PA259 assessed as MIC fold reduction at 8 ug/ml after 18 hrs by microbroth dilution method. Format: functional, organism-based. Conditions: dose 8.0 µg/ml. The essentials: as §1
In assay [13] the test system is Pseudomonas aeruginosa. Kind of assay: Antibacterial activity against MDR clinical isolate Pseudomonas aeruginosa PA100036 assessed as reduction in bacterial growth after 18 hrs by microbroth dilution method. It is filed as functional. The method in brief: as §6
The subject of assay [14] is Acinetobacter baumannii. The assay can be described thus: Potentiation of cefiderocol-induced antibiotic activity against Acinetobacter baumannii ATCC 17978 assessed as MIC fold reduction at 8 ug/ml after 18 hrs by microbroth dilution method. Format: functional. The settings on record: dose 8 µg/ml. The essentials: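 Initial screen in MHB using a fixed 8 μg mL−1 of adjuvant combined with each antibiotic under 2-fold dilution. Broth microdilution used about 5 × 10^5 CFU/mL at 37 °C for 18 h, with visible turbidity read and confirmed at 590 nm. Fold-potentiation = antibiotic MIC alone ÷ antibiotic MIC with adjuvant.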

Assay [15] concerns Pseudomonas aeruginosa. Kind of assay: Potentiation of erythromycin-induced antibiotic activity against Pseudomonas aeruginosa PAO1 assessed as MIC fold reduction at 8 ug/ml after 18 hrs by microbroth dilution method. The settings on record: dose 8 µg/ml. It is filed as functional. The method in brief:
as §1

Assay [16] concerns Pseudomonas aeruginosa. The assay can be described thus: Antibacterial activity against MDR clinical isolate Pseudomonas aeruginosa PA260 assessed as potentiation of cefiderocol antibacterial activity by measuring FIC index after 18 hrs by microbroth dilution method. It is filed as functional. The method in brief: as §5
The test system of assay [17] is Pseudomonas aeruginosa. Kind of assay: Antibacterial activity against MDR clinical isolate Pseudomonas aeruginosa PA86052 assessed as reduction in bacterial growth after 18 hrs by microbroth dilution method. It is filed as functional. The essentials: as §3
In assay [18] the test system is Pseudomonas aeruginosa. Kind of assay: Potentiation of niclosamide-induced antibiotic activity against Pseudomonas aeruginosa PAO1 assessed as MIC fold reduction at 8 ug/ml after 18 hrs by microbroth dilution method. The settings on record: dose 8 µg/ml. It is filed as functional.
In assay [19] the test system is Pseudomonas aeruginosa. The assay can be described thus: Antibacterial activity against […] Pseudomonas aeruginosa PAO1 assessed as potentiation of cefiderocol antibacterial activity by measuring FIC index after 18 hrs by microbroth dilution method. Format: functional. The method in brief: as §5
In assay [20] the test system is Pseudomonas aeruginosa. The assay can be described thus: Potentiation of moxifloxacin-induced antibiotic activity against Pseudomonas aeruginosa PA264 assessed as MIC fold reduction in ID-CAMHB condition at 8 ug/ml after 18 hrs by microbroth dilution method. It is filed as functional, organism-based. The settings on record: dose 8.0 µg/ml.

Molecules are shown by their SMILES. Converted amounts (≈) assume the structure as drawn. The source made the active and inactive calls.

The MIC is the smallest concentration in the dilution series that meets the test's criterion for growth inhibition. In the case of `NC[C@H]1O[C@H](O[C@H]2[C@H](OCCCCc3cn(-c4ccc(NC(=O)c5cc(Cl)ccc5O)cc4)nn3)[C@@H](O[C@H]3O[C@H](CO)[C@@H](O)[C@H](N)[C@H]3O)[C@H](N)C[C@@H]2N)[C@H](N)C[C@@H]1O`, the MIC with Acinetobacter baumannii [1] is over 128 µg/mL; in the assay on Escherichia coli [3], 8 µg/mL; with Staphylococcus aureus, over 128 µg/mL; in the assay with Pseudomonas aeruginosa [6] it was 2 µg/mL; in the assay with Pseudomonas aeruginosa [7], over 128 µg/mL; in the assay on Acinetobacter baumannii [10], 0.25 µg/mL. For the same molecule, the MIC is 1 µg/mL with Klebsiella pneumoniae, 32 µg/mL (≈ 38.3 µM) in the assay on Pseudomonas aeruginosa [11], over 128 µg/mL in the assay with Pseudomonas aeruginosa [13] and over 128 µg/mL in the assay with Pseudomonas aeruginosa [17]. Moreover, the “fold change (FC)” value with Acinetobacter baumannii [2], in the assay on Pseudomonas aeruginosa [5], with Escherichia coli [8], with Escherichia coli [9], in the assay with Acinetobacter baumannii [14] and with Pseudomonas aeruginosa [15] was 4 each time. In the assay on Pseudomonas aeruginosa [18], the “fold change (FC)” value was 4. Besides, the FIC in the assay with Pseudomonas aeruginosa [4] is recorded as 0.125; in the assay on Pseudomonas aeruginosa [16], 0.063; with Pseudomonas aeruginosa [19], 0.258. For the same molecule, the outcome with Pseudomonas aeruginosa [12] and in the assay with Pseudomonas aeruginosa [20] was Active.
